Experimental data as given in ChEMBL document CHEMBL3864121, “Development of ebsulfur analogues as potent antibacterials against methicillin-resistant Staphylococcus aureus” (Bioorg Med Chem, 2016).
≈ marks a conversion by molar mass, not a printed value. Calls of active or inactive are those of the source. No cut-off for these calls is given here.

Tests used:
Staphylococcus aureus [1] = experiment: Antibacterial activity against methicillin-sensitive Staphylococcus aureus ATCC 6538 measured after overnight incubation by broth double-dilution method; type: functional
Outline: (§1)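 MIC by broth double-dilution in liquid Mueller-Hinton medium. Values are reported in µg/mL.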

Staphylococcus aureus [2] = experiment: Antibacterial activity against methicillin-sensitive Staphylococcus aureus ATCC 25923 measured after overnight incubation by broth double-dilution method; type: functional; outline: as §1
Staphylococcus aureus [3] = experiment: Antibacterial activity against methicillin-sensitive Staphylococcus aureus ATCC 29213 measured after overnight incubation by broth double-dilution method; type: functional; outline: as §1
Staphylococcus aureus [4] = experiment: Antibacterial activity against methicillin-resistant Staphylococcus aureus ATCC 33591 measured after overnight incubation by broth double-dilution method; type: functional; outline: as §1
Staphylococcus aureus [5] = experiment: Antibacterial activity against methicillin-resistant Staphylococcus aureus 1 measured after overnight incubation by broth double-dilution method; type: functional; outline: as §1
Staphylococcus aureus [6] = experiment: Antibacterial activity against methicillin-resistant Staphylococcus aureus 2 measured after overnight incubation by broth double-dilution method; type: functional; outline: as §1
Staphylococcus aureus [7] = experiment: Antibacterial activity against methicillin-resistant Staphylococcus aureus BRS3 measured after overnight incubation by broth double-dilution method; type: functional; outline: as §1
Staphylococcus aureus [8] = experiment: Antibacterial activity against methicillin-resistant Staphylococcus aureus C1 measured after overnight incubation by broth double-dilution method; type: functional; outline: as §1
Staphylococcus aureus [9] = experiment: Antibacterial activity against methicillin-resistant Staphylococcus aureus C2 measured after overnight incubation by broth double-dilution method; type: functional; outline: as §1
Staphylococcus aureus [10] = experiment: Antibacterial activity against methicillin-resistant Staphylococcus aureus C7 measured after overnight incubation by broth double-dilution method; type: functional; outline: as §1
Staphylococcus aureus [11] = experiment: Antibacterial activity against methicillin-resistant Staphylococcus aureus C14 measured after overnight incubation by broth double-dilution method; type: functional; outline: as §1
Staphylococcus aureus [12] = experiment: Antibacterial activity against methicillin-resistant Staphylococcus aureus C16 measured after overnight incubation by broth double-dilution method; type: functional; outline: as §1
Staphylococcus aureus [13] = experiment: Antibacterial activity against methicillin-resistant Staphylococcus aureus C19 measured after overnight incubation by broth double-dilution method; type: functional; outline: as §1
Staphylococcus aureus [14] = experiment: Antibacterial activity against methicillin-resistant Staphylococcus aureus G1 measured after overnight incubation by broth double-dilution method; type: functional; outline: as §1
Staphylococcus aureus [15] = experiment: Antibacterial activity against methicillin-resistant Staphylococcus aureus G6 measured after overnight incubation by broth double-dilution method; type: functional; outline: as §1
Staphylococcus aureus [16] = experiment: Antibacterial activity against methicillin-resistant Staphylococcus aureus G12 measured after overnight incubation by broth double-dilution method; type: functional; outline: as §1
Staphylococcus aureus [17] = experiment: Antibacterial activity against methicillin-resistant Staphylococcus aureus G14 measured after overnight incubation by broth double-dilution method; type: functional; outline: as §1
Staphylococcus aureus [18] = experiment: Antibacterial activity against methicillin-resistant Staphylococcus aureus NRS4 measured after overnight incubation by broth double-dilution method; type: functional; outline: as §1
Staphylococcus aureus [19] = experiment: Antibacterial activity against methicillin-resistant Staphylococcus aureus NRS51 measured after overnight incubation by broth double-dilution method; type: functional; outline: as §1
Staphylococcus aureus [20] = experiment: Antibacterial activity against methicillin-resistant Staphylococcus aureus NRS77 measured after overnight incubation by broth double-dilution method; type: functional; outline: as §1
Staphylococcus aureus [21] = experiment: Antibacterial activity against methicillin-resistant Staphylococcus aureus S14 measured after overnight incubation by broth double-dilution method; type: functional; outline: as §1
Staphylococcus aureus [22] = experiment: Antibacterial activity against methicillin-resistant Staphylococcus aureus S17 measured after overnight incubation by broth double-dilution method; type: functional; outline: as §1
Staphylococcus aureus [23] = experiment: Antibacterial activity against methicillin-resistant Staphylococcus aureus S22 measured after overnight incubation by broth double-dilution method; type: functional; outline: as §1
Staphylococcus aureus [24] = experiment: Antibacterial activity against methicillin-resistant Staphylococcus aureus S24 measured after overnight incubation by broth double-dilution method; type: functional; outline: as §1
Staphylococcus aureus [25] = experiment: Antibacterial activity against methicillin-resistant Staphylococcus aureus USA100 measured after overnight incubation by broth double-dilution method; type: functional; outline: as §1
Staphylococcus aureus [26] = experiment: Antibacterial activity against methicillin-resistant Staphylococcus aureus USA200 measured after overnight incubation by broth double-dilution method; type: functional; outline: as §1
Staphylococcus aureus [27] = experiment: Antibacterial activity against methicillin-resistant Staphylococcus aureus USA300 measured after overnight incubation by broth double-dilution method; type: functional; outline: as §1
Staphylococcus aureus [28] = experiment: Antibacterial activity against methicillin-resistant Staphylococcus aureus USA600 measured after overnight incubation by broth double-dilution method; type: functional; outline: as §1
[29] = tested on: Staphylococcus epidermidis; experiment: Antibacterial activity against Staphylococcus epidermidis ATCC 35984 measured after overnight incubation by broth double-dilution method; type: functional; details: RP62A
Outline: (§2)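 MIC by broth double-dilution in Mueller-Hinton medium. Re-testing at the time-kill inoculum used 1×10^6 CFU/mL.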

Enterococcus faecalis [30] = experiment: Antibacterial activity against Enterococcus faecalis ATCC 29212 measured after overnight incubation by broth double-dilution method; type: functional; outline: as §2
Enterococcus faecalis [31] = experiment: Antibacterial activity against Enterococcus faecalis ATCC 49533 measured after overnight incubation by broth double-dilution method; type: functional; outline: as §2
Enterococcus faecium = experiment: Antibacterial activity against Enterococcus faecium BM4105-RF measured after overnight incubation by broth double-dilution method; type: functional; outline: as §1
Enterococcus = experiment: Antibacterial activity against Vancomycin-resistant Enterococcus measured after overnight incubation by broth double-dilution method; type: functional; outline: as §1
Listeria monocytogenes = experiment: Antibacterial activity against Listeria monocytogenes ATCC 19115 measured after overnight incubation by broth double-dilution method; type: functional; outline: as §2
[32] = tested on: Mycolicibacterium smegmatis; experiment: Antibacterial activity against Mycobacterium smegmatis MC2-155 measured after overnight incubation by broth double-dilution method; type: functional; details: str. MC2 155; outline: as §1
Acinetobacter baumannii = experiment: Antibacterial activity against Acinetobacter baumannii ATCC 19606 measured after overnight incubation by broth double-dilution method; type: functional; outline: as §2
Enterobacter cloacae = experiment: Antibacterial activity against Enterobacter cloacae ATCC 13047 measured after overnight incubation by broth double-dilution method; type: functional; details: subsp. cloacae ATCC 13047; outline: as §1
Escherichia coli = experiment: Antibacterial activity against Escherichia coli MC1061 measured after overnight incubation by broth double-dilution method; type: functional; outline: as §1
Klebsiella pneumoniae = experiment: Antibacterial activity against Klebsiella pneumoniae ATCC 27736 measured after overnight incubation by broth double-dilution method; type: functional; outline: as §1
Pseudomonas aeruginosa = experiment: Antibacterial activity against Pseudomonas aeruginosa ATCC 27853 measured after overnight incubation by broth double-dilution method; type: functional; outline: as §2
Salmonella enterica = experiment: Antibacterial activity against Salmonella enterica ATCC 14028 measured after overnight incubation by broth double-dilution method; type: functional; outline: as §2
[33] = tested on: Staphylococcus epidermidis; experiment: Antibacterial activity against Staphylococcus epidermidis ATCC 12228 measured after overnight incubation by broth double-dilution method; type: functional; outline: as §2
Staphylococcus aureus [34] = experiment: Bacteriostatic activity against methicillin-resistant Staphylococcus aureus S22 at 0.5 times MIC measured up to 3 to 6 hrs by time kill analysis; type: functional
Staphylococcus aureus [35] = experiment: Bacteriostatic activity against methicillin-resistant Staphylococcus aureus S22 at MIC measured up to 3 to 6 hrs by time kill analysis; type: functional
Staphylococcus aureus [36] = experiment: Antibacterial activity against methicillin-resistant Staphylococcus aureus S22 using 1 10^6CFU/ml measured after overnight incubation by broth double-dilution method; type: functional
[37] = Cytotoxicity against HEK293 cells assessed as cell death at […] measured after 24 hrs by resazurin dye-based fluorescence analysis relative to untreated control; type: toxicity; details: human, hek293, 24 h

NCC[C@H](O)C(=O)N[C@@H]1C[C@H](N)[C@@H](O[C@H]2O[C@H](CN)[C@@H](O)[C@H](O)[C@H]2O)[C@H](O)[C@H]1O[C@H]1O[C@H](CO)[C@@H](O)[C@H](N)[C@H]1O [AMIKACIN]
MIC (Staphylococcus aureus [1]): 2 µg/mL (≈ 3.42 µM) | MIC (Staphylococcus aureus [2]): ≤ 0.25 µg/mL | MIC (Staphylococcus aureus [3]): 62.5 µg/mL (≈ 107 µM) | MIC (Staphylococcus aureus [4]): 31.3 µg/mL (≈ 53.4 µM) | MIC (Staphylococcus aureus [5]): 31.3 µg/mL (≈ 53.4 µM) | MIC (Staphylococcus aureus [6]): 3.9 µg/mL (≈ 6.66 µM) | MIC (Staphylococcus aureus [7]): 62.5 µg/mL (≈ 107 µM) | MIC (Staphylococcus aureus [8]): 2 µg/mL (≈ 3.42 µM) | MIC (Staphylococcus aureus [9]): 2 µg/mL (≈ 3.42 µM) | MIC (Staphylococcus aureus [10]): 7.8 µg/mL (≈ 13.3 µM) | MIC (Staphylococcus aureus [11]): 31.3 µg/mL (≈ 53.4 µM) | MIC (Staphylococcus aureus [12]): 31.3 µg/mL (≈ 53.4 µM) | MIC (Staphylococcus aureus [13]): 3.9 µg/mL (≈ 6.66 µM) | MIC (Staphylococcus aureus [14]): 31.3 µg/mL (≈ 53.4 µM) | MIC (Staphylococcus aureus [15]): 15.6 µg/mL (≈ 26.6 µM) | MIC (Staphylococcus aureus [16]): 15.6 µg/mL (≈ 26.6 µM) | MIC (Staphylococcus aureus [17]): 31.3 µg/mL (≈ 53.4 µM) | MIC (Staphylococcus aureus [18]): 31.3 µg/mL (≈ 53.4 µM) | MIC (Staphylococcus aureus [19]): 15.6 µg/mL (≈ 26.6 µM) | MIC (Staphylococcus aureus [20]): 0.5 µg/mL (≈ 0.854 µM) | MIC (Staphylococcus aureus [21]): 7.8 µg/mL (≈ 13.3 µM) | MIC (Staphylococcus aureus [22]): 31.3 µg/mL (≈ 53.4 µM) | MIC (Staphylococcus aureus [23]): 7.8 µg/mL (≈ 13.3 µM) | MIC (Staphylococcus aureus [24]): 31.3 µg/mL (≈ 53.4 µM) | MIC (Staphylococcus aureus [25]): 62.5 µg/mL (≈ 107 µM) | MIC (Staphylococcus aureus [26]): 62.5 µg/mL (≈ 107 µM) | MIC (Staphylococcus aureus [27]): 62.5 µg/mL (≈ 107 µM) | MIC (Staphylococcus aureus [28]): 62.5 µg/mL (≈ 107 µM) | MIC [29]: 15.6 µg/mL (≈ 26.6 µM) | MIC (Enterococcus faecalis [30]): 125 µg/mL (≈ 213 µM) | MIC (Enterococcus faecalis [31]): > 125 µg/mL | MIC (Enterococcus faecium): 125 µg/mL (≈ 213 µM) | MIC (Enterococcus): 62.5 µg/mL (≈ 107 µM) | MIC (Listeria monocytogenes): 3.9 µg/mL (≈ 6.66 µM) | MIC [32]: ≤ 0.25 µg/mL | MIC (Acinetobacter baumannii): 7.8 µg/mL (≈ 13.3 µM) | MIC (Enterobacter cloacae): 1 µg/mL (≈ 1.71 µM) | MIC (Escherichia coli): 2 µg/mL (≈ 3.42 µM) | MIC (Klebsiella pneumoniae): 1 µg/mL (≈ 1.71 µM) | MIC (Pseudomonas aeruginosa): 31.3 µg/mL (≈ 53.4 µM) | MIC (Salmonella enterica): 7.8 µg/mL (≈ 13.3 µM) | MIC [33]: 31.3 µg/mL (≈ 53.4 µM) | Activity (Staphylococcus aureus [34]): Active | Activity (Staphylococcus aureus [35]): Active | Activity (Staphylococcus aureus [36]): Active

O=c1c2ccccc2sn1C1CCCC1
MIC (Staphylococcus aureus [1]): 7.8 µg/mL (≈ 35.6 µM) | MIC (Staphylococcus aureus [3]): 2 µg/mL (≈ 9.12 µM) | MIC (Staphylococcus aureus [5]): 2 µg/mL (≈ 9.12 µM) | MIC (Staphylococcus aureus [8]): 3.9 µg/mL (≈ 17.8 µM) | MIC (Staphylococcus aureus [11]): 3.9 µg/mL (≈ 17.8 µM) | MIC (Staphylococcus aureus [14]): 2 µg/mL (≈ 9.12 µM) | MIC (Staphylococcus aureus [16]): 3.9 µg/mL (≈ 17.8 µM) | MIC (Staphylococcus aureus [21]): 0.5 µg/mL (≈ 2.28 µM) | MIC (Staphylococcus aureus [23]): 7.8 µg/mL (≈ 35.6 µM) | MIC (Staphylococcus aureus [28]): 7.8 µg/mL (≈ 35.6 µM) | MIC [29]: 2 µg/mL (≈ 9.12 µM) | MIC (Enterococcus faecalis [30]): > 125 µg/mL | MIC (Enterococcus faecalis [31]): > 125 µg/mL | MIC (Enterococcus faecium): > 125 µg/mL | MIC (Enterococcus): 2 µg/mL (≈ 9.12 µM) | MIC [32]: 2 µg/mL (≈ 9.12 µM) | Activity [37]: > 20%
